Series [1] is described as follows: Plasma concentration in mouse at 50 mg/kg, po after 2 hrs. The format is ADME, organism-based. On the set-up: dose 50 mg/kg, route oral. The gist of the method: (§1)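 Nude mice given a single 50 mg/kg oral dose. Blood levels measured at 2 and 4 h (one compound at 1 h), three mice per measurement, with coefficient of variation reported.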
Series [2] in a line: Plasma concentration in mouse at 50 mg/kg, po after 4 hrs. The class given is ADME, organism-based. Also noted: dose 50 mg/kg, route oral. The gist of the method: as §1
A short description of series [3]: Apparent permeability across PAMPA membrane. Particulars: read-out: permeability. The format is ADME. The gist of the method: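 Permeability measured in a PAMPA assay, reported in cm/s.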
(In general: In PAMPA a lipid-coated filter parts donor from acceptor wells.)

Series [4] can be described thus: Cmax in nude mouse at 50 mg/kg, po. Particulars: in vivo. The class given is ADME, organism-based. Also noted: dose 50 mg/kg, route oral. The procedure, abridged: (§2)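 Female nude mice given a single dose, 2 mg/kg iv in 0.5% methylcellulose/1% Tween 80 brought to pH 3 with aqueous HCl, or 50 mg/kg by oral gavage. Three mice per group were bled by cardiac stick under isoflurane at 0.25, 0.5, 1, 4, 8 and 24 h and plasma collected. Cl, Vss, T1/2, Cmax, AUC extrapolated to infinity and %F were derived.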

Series [5] in a line: Half life in nude mouse at 2 mg/kg, iv. The format is ADME, organism-based. Also noted: dose 2 mg/kg, route intravenous. Particulars: in vivo. The gist of the method:
as §2

The nature of series [6]: Volume of distribution at steady state in female rat at 1 mg/kg, iv. The class given is ADME, organism-based. On the set-up: dose 1 mg/kg, route intravenous. Particulars: in vivo, read-out: Vdss.
A short description of series [7]: Oral bioavailability in nude mouse at 50 mg/kg. The format is ADME, organism-based. Particulars: in vivo. The procedure, abridged:
as §2

Series [8] is described as follows: Volume of distribution at steady state in nude mouse at 2 mg/kg, iv. Particulars: in vivo, read-out: Vdss. Also noted: dose 2 mg/kg, route intravenous. The format is ADME, organism-based. The procedure, abridged:
as §2

Series [9] is described as follows: AUC (infinity) in female rat at 10 mg/kg, po. On the set-up: time infinity, dose 10 mg/kg, route oral. Particulars: plasma. The class given is ADME, organism-based.
Series [10] in a line: AUC (infinity) in nude mouse at 50 mg/kg, po. The class given is ADME, organism-based. On the set-up: time infinity, dose 50 mg/kg, route oral. Particulars: plasma. The gist of the method:
as §2

Series [11] in a line: Clearance in female rat at 1 mg/kg, iv. The format is ADME, organism-based. On the set-up: dose 1 mg/kg, route intravenous. Particulars: in vivo.
The nature of series [12]: AUC (infinity) in male rat at 10 mg/kg, po. The format is ADME, organism-based. On the set-up: time infinity, dose 10 mg/kg, route oral. Particulars: plasma.
Series [13] in a line: Cmax in female rat at 10 mg/kg, po. Particulars: in vivo. Also noted: dose 10 mg/kg, route oral. The format is ADME, organism-based.
Series [14] in a line: Metabolic stability in CD1 rat liver microsomes. The class given is ADME, Microsome. The procedure, abridged:
(§3)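 Stability measured as half-life on exposure to male CD-1 mouse and rat liver microsomes.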

Series [15] is described as follows: Volume of distribution at steady state in male rat at 1 mg/kg, iv. The class given is ADME, organism-based. On the set-up: dose 1 mg/kg, route intravenous. Particulars: in vivo, read-out: Vdss.
Series [16] is described as follows: Half life in female rat at 1 mg/kg, iv. The format is ADME, organism-based. On the set-up: dose 1 mg/kg, route intravenous. Particulars: in vivo.
Series [17] is described as follows: Cmax in male rat at 10 mg/kg, po. The format is ADME, organism-based. Also noted: dose 10 mg/kg, route oral. Particulars: in vivo.
Series [18] is described as follows: Clearance in nude mouse at 2 mg/kg, iv. The class given is ADME, organism-based. On the set-up: dose 2 mg/kg, route intravenous. Particulars: in vivo. The gist of the method: as §2
Series [19] is described as follows: Half life in male rat at 1 mg/kg, iv. The format is ADME, organism-based. Also noted: dose 1 mg/kg, route intravenous. Particulars: in vivo.
Series [20] can be described thus: Clearance in male rat at 1 mg/kg, iv. The format is ADME, organism-based. On the set-up: dose 1 mg/kg, route intravenous. Particulars: in vivo.
A short description of series [21]: Metabolic stability in mouse liver microsomes. The format is ADME, Microsome. The procedure, abridged: as §3
Series [22] is described as follows: Oral bioavailability in male rat at 10 mg/kg. The class given is ADME, organism-based. Particulars: in vivo.
Series [23] can be described thus: Oral bioavailability in female rat at 10 mg/kg. The format is ADME, organism-based. Particulars: in vivo.
Series [24] in a line: Plasma concentration in mouse at 50 mg/kg, po after 1 hr. The class given is ADME, organism-based. On the set-up: dose 50 mg/kg, route oral. The gist of the method:
as §1

On to `Cn1ccnc1Sc1ccc(Nc2c(C#N)cnc3cc(/C=C/CCN4CCOCC4)ccc23)cc1Cl`, for which, in series [1], the concentration at 2 h was determined as 95 ng/mL. The compound further returned a concentration at 4 h in series [2] of 22 ng/mL.
As to `CCN1CCN(CC/C=C/c2ccc3c(Nc4ccc(Sc5nccn5C)c(Cl)c4)c(C#N)cnc3c2)CC1`, the Papp in series [3] was found to be 0.45 ×10⁻⁶ cm/s. Besides, the figures for the peak concentration (Cmax) in series [4], in series [13] and in series [17] were 510 ng/mL, 298 ng/mL and 61 ng/mL, respectively. For the same compound, the half-life (in general, how long it takes for the measured level to halve) is 54 min in series [5]; 21 min in series [14]; 150 min in [16]; 108 min in series [19]; 16.5 min in series [21]. In addition, the Vd in series [6] was 5.7 L/kg; in series [8], 2.7 L/kg; in series [15], 7.6 L/kg. Further, in series [1], the concentration at 2 h was found to be 494 ng/mL. Also, in [2], the concentration at 4 h was determined as 132 ng/mL. Besides, the bioavailability (commonly the share of a dose that reaches the circulation, judged against a reference dose that is usually intravenous) in series [7] was determined as 17%; in [22], 13%; in series [23] it was 23%. Besides, the total exposure AUC(0-inf) – broadly, the area under the concentration-time curve extrapolated to infinity – in series [9] stood at 988 ng·h/mL; in series [10] it was 2170 ng·h/mL; in series [12], 204 ng·h/mL. The clearance – broadly, the volume of plasma or blood freed of the substance per unit of time – in [11] turned out to be 35.7 mL/min/kg; in series [18], 66 mL/min/kg; in series [20], 70.3 mL/min/kg.
`CN1CCN(CC/C=C/c2ccc3c(Nc4ccc(Sc5nccn5C)c(Cl)c4)c(C#N)cnc3c2)CC1` had a concentration at 2 h in series [1] of 368 ng/mL. The concentration at 4 h in [2] came to 85 ng/mL.
The compound `Cn1ccnc1Sc1ccc(Nc2c(C#N)cnc3cc(/C=C/CN4CCCC4)ccc23)cc1Cl` yielded a concentration at 4 h in series [2] of 11 ng/mL. The compound also had a concentration at 1 h in series [24] of 72 ng/mL.
With `Cn1ccnc1Sc1ccc(Nc2c(C#N)cnc3cc(/C=C/CCN4CCCC4)ccc23)cc1Cl`, in series [1], the concentration at 2 h was 319 ng/mL. In series [2], the concentration at 4 h came to 82 ng/mL.
The compound `COc1cc2c(Nc3ccc(Sc4nccn4C)c(Cl)c3)c(C#N)cnc2cc1/C=C/CCN1CCN(C)CC1` showed a concentration at 2 h in series [1] of 267 ng/mL. In series [2], the concentration at 4 h is 76 ng/mL.

Values taken from ChEMBL document CHEMBL1142456, “4-Anilino-7-alkenylquinoline-3-carbonitriles as potent MEK1 kinase inhibitors” (Bioorg Med Chem, 2008).
